Source: ChEMBL document CHEMBL4024768, “Discovery and Optimization of Thiazolidinyl and Pyrrolidinyl Derivatives as Inhaled PDE4 Inhibitors for Respiratory Diseases” (J Med Chem, 2017)

Columns and labels:
[1] = target: High affinity cGMP-specific 3',5'-cyclic phosphodiesterase 9A (Homo sapiens, UniProt O76083); assay: Inhibition of human recombinant PDE9A2 expressed insect sf9 cells by radiometric assay
Procedure, shortened: (§1)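 Human recombinant PDEs expressed in Sf9 cells, except PDE6 purified from bovine retina. Radiometric two-step method, modified from Thompson and Appleman. Five concentrations in duplicate, starting at 30 μM with 1:10 serial dilution, 1% final DMSO.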

Cytochrome P450 3A4 = Cytochrome P450 3A4 (Homo sapiens, UniProt P08684); assay: Binding affinity to human liver microsomes CYP3A4 at 1 uM; type: ADME
Procedure, shortened: (§2)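 Off-target screening panel of about 400 receptors, enzymes and ion channels, run at 1 μM. Result expressed as % binding.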

[2] = target: cGMP-dependent 3',5'-cyclic phosphodiesterase (Homo sapiens, UniProt O00408); assay: Inhibition of human recombinant PDE2A expressed insect sf9 cells by radiometric assay; procedure, shortened: as §1
[3] = Tmax in Sprague-Dawley rat lung at 1 umol/kg, it administered as micronized powder measured up to 24 hrs post dose by electrospray LC-MS analysis; type: ADME, tissue-based; conditions: inhaled or intranasal
Procedure, shortened: (§3)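 Sprague-Dawley rats (250−400 g) dosed intratracheally with micronized dry powder blended with coarse lactose, delivered by insufflator under isoflurane anaesthesia. Blood collected in heparinized tubes and spun at 1200g for 15 min. Lung sampled at 0.25, 1, 2, 4, 8, 16 and 24 h, n = 3 per time point.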

[4] = target: cGMP-specific 3',5'-cyclic phosphodiesterase (Homo sapiens, UniProt O76074); assay: Inhibition of human recombinant PDE5A expressed insect sf9 cells by radiometric assay; procedure, shortened: as §1
[5] = target: High affinity 3',5'-cyclic-AMP phosphodiesterase 7A (Homo sapiens, UniProt Q13946); assay: Inhibition of human recombinant PDE7A expressed insect sf9 cells by radiometric assay; procedure, shortened: as §1
[6] = target: cAMP and cAMP-inhibited cGMP 3',5'-cyclic phosphodiesterase 10A (Homo sapiens, UniProt Q9Y233); assay: Inhibition of human recombinant PDE10A2 expressed insect sf9 cells by radiometric assay; procedure, shortened: as §1
Lung [7] = assay: Drug uptake in Sprague-Dawley rat lung at 1 umol/kg, it administered as micronized powder measured at 24 hrs post dose by electrospray LC-MS analysis; type: ADME, tissue-based; conditions: in vivo, inhaled_or_intranasal; procedure, shortened: as §3
Lung [8] = assay: Tlast in Sprague-Dawley rat lung at 1 umol/kg, it administered as micronized powder measured up to 24 hrs post dose by electrospray LC-MS analysis; type: ADME, tissue-based; conditions: in vivo, inhaled_or_intranasal; procedure, shortened: as §3
[9] = MRTlast in Sprague-Dawley rat plasma at 1 umol/kg, it administered as micronized powder measured up to 24 hrs post dose by electrospray LC-MS analysis; type: ADME, cell-free; conditions: inhaled or intranasal; procedure, shortened: as §3
[10] = Stability in human hepatocytes assessed as parent compound remaining at 10 uM after 60 mins by LC-MS/MS analysis; type: ADME, cell-based, Hepatocyte; conditions: read-out: Stability
Procedure, shortened: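 Pooled mixed-sex cryopreserved human hepatocytes (1 million cells/mL) in Leibovitz L-15 at 37 °C, compound at 10 μM in duplicate. Sampled at 0 and 60 min. Protein-free supernatant evaporated under nitrogen, reconstituted in mobile phase and analysed by LC−MS/MS. Cell-free medium incubation for 60 min as control.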

[11] = Intrinsic clearance in human hepatocytes assessed per million cells at 1 uM measured after 90 mins by LC-MS/MS analysis; type: ADME, cell-based, Hepatocyte; conditions: read-out: CLH
Procedure, shortened: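 Compound at 1 μM with hepatocytes (1 million cells/mL) in Leibovitz L-15 at 37 °C, in duplicate. Sampled at 0, 10, 20, 30, 60 and 90 min, quenched with ice-cold acetonitrile, centrifuged, and unchanged compound measured by LC−MS/MS. Included 7-ethoxycoumarin and 7-hydroxycoumarin activity controls and cell-free medium controls.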

Plasma [12] = assay: Tlast in Sprague-Dawley rat plasma at 1 umol/kg, it administered as micronized powder measured up to 24 hrs post dose by electrospray LC-MS analysis; type: ADME, cell-free; conditions: inhaled_or_intranasal; procedure, shortened: as §3
[13] = Intrinsic clearance in human liver microsomes at 1 uM measured after 60 mins in presence NADPH by LC-MS/MS analysis; type: ADME, microsome; conditions: read-out: CLH
Procedure, shortened: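 Compound at 1 μM with human liver microsomes (0.8 mg protein/mL) in Dulbecco's buffer pH 7.4, 1 mM NADPH, 37 °C, in duplicate. Sampled at 0, 5, 10, 20, 30 and 60 min, quenched with ice-cold acetonitrile, and unchanged compound measured by LC−MS/MS. No-NADPH controls; midazolam (1 μM) as phase I control.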

[14] = target: Voltage-gated inwardly rectifying potassium channel KCNH2 (Homo sapiens, UniProt Q12809); assay: Inhibition of human ERG at 1 uM
[15] = target: T1, Amine oxidase [flavin-containing] A (Homo sapiens, UniProt P21397); assay: Binding affinity to human monoamine oxidase A at 1 uM; procedure, shortened: as §2
T1 sequence (P21397 whole entry): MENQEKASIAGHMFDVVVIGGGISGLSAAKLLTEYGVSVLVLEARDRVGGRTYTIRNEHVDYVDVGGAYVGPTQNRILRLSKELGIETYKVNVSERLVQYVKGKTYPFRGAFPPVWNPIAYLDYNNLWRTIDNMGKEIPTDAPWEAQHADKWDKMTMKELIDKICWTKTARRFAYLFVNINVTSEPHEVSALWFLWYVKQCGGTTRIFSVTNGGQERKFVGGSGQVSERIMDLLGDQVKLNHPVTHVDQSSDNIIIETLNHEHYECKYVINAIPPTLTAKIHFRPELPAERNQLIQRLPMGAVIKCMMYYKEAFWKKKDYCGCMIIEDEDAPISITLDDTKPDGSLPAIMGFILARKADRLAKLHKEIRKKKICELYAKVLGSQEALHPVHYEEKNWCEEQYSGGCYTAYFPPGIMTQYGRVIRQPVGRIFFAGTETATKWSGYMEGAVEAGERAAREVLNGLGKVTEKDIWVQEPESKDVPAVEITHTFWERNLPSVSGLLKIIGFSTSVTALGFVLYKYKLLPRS

[16] = Apparent permeability across apical to basolateral side in human Caco2 cells at 10 uM after 2 hrs by LC-MS/MS analysis; type: ADME, cell-based; conditions: Caco-2
[17] = Inhibition of PDE4 in human U937 cell lysates assessed as residual cAMP after 2.5 mins by LANCE assay
[18] = Inhibition of PDE4 in human PBMC assessed as reduction in LPS-induced TNFalpha release after 18 hrs by quantitative ELISA
[19] = Tmax in Sprague-Dawley rat plasma at 1 umol/kg, it administered as micronized powder measured up to 24 hrs post dose by electrospray LC-MS analysis; type: ADME, cell-free; conditions: inhaled or intranasal; procedure, shortened: as §3
Plasma [20] = assay: Cmax in Sprague-Dawley rat plasma at 1 umol/kg, it administered as micronized powder measured up to 24 hrs post dose by electrospray LC-MS analysis; type: ADME, cell-free; set-up: dose 1 umol/kg; conditions: inhaled_or_intranasal; procedure, shortened: as §3
[21] = target: High affinity cAMP-specific and IBMX-insensitive 3',5'-cyclic phosphodiesterase 8A (Homo sapiens, UniProt O60658); assay: Inhibition of human recombinant PDE8A1 expressed insect sf9 cells by radiometric assay; procedure, shortened: as §1
Lung [22] = assay: Cmax in Sprague-Dawley rat lung at 1 umol/kg, it administered as micronized powder measured up to 24 hrs post dose by electrospray LC-MS analysis; type: ADME, tissue-based; set-up: dose 1 umol/kg; conditions: in vivo, inhaled_or_intranasal; procedure, shortened: as §3
[23] = target: cGMP-inhibited 3',5'-cyclic phosphodiesterase 3A (Homo sapiens, UniProt Q14432); assay: Inhibition of human recombinant PDE3A expressed insect sf9 cells by radiometric assay; procedure, shortened: as §1
cGMP-inhibited 3',5'-cyclic phosphodiesterase 3A, sequence (Q14432 whole entry): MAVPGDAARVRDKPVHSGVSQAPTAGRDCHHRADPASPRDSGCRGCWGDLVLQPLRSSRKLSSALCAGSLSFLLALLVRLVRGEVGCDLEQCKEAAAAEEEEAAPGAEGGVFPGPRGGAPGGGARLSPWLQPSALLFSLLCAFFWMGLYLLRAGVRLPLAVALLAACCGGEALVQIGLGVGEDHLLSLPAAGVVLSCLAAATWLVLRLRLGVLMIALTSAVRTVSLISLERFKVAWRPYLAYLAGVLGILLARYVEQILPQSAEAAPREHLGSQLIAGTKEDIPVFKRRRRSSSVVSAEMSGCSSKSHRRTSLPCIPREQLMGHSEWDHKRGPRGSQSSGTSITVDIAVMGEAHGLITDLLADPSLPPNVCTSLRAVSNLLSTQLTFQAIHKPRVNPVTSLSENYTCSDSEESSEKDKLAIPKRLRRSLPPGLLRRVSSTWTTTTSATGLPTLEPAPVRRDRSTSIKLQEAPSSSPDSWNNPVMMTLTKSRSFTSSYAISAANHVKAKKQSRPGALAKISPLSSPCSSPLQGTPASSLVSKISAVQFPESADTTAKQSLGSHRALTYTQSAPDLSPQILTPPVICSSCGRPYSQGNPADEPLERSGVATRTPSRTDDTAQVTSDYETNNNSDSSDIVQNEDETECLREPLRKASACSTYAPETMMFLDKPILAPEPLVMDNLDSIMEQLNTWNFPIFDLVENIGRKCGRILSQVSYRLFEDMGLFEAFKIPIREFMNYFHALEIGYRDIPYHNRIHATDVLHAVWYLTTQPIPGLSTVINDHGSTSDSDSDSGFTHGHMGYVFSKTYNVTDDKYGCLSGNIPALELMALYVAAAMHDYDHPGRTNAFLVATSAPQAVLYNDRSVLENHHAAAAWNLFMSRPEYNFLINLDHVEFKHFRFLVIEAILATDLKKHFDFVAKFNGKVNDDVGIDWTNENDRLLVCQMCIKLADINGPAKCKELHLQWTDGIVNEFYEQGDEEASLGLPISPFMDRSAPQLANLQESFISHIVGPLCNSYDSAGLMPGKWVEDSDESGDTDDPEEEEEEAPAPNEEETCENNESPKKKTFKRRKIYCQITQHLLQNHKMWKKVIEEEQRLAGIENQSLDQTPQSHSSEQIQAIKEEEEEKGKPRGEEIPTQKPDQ

cAMP and cAMP-inhibited cGMP 3',5'-cyclic phosphodiesterase 10A, sequence (Q9Y233 whole entry): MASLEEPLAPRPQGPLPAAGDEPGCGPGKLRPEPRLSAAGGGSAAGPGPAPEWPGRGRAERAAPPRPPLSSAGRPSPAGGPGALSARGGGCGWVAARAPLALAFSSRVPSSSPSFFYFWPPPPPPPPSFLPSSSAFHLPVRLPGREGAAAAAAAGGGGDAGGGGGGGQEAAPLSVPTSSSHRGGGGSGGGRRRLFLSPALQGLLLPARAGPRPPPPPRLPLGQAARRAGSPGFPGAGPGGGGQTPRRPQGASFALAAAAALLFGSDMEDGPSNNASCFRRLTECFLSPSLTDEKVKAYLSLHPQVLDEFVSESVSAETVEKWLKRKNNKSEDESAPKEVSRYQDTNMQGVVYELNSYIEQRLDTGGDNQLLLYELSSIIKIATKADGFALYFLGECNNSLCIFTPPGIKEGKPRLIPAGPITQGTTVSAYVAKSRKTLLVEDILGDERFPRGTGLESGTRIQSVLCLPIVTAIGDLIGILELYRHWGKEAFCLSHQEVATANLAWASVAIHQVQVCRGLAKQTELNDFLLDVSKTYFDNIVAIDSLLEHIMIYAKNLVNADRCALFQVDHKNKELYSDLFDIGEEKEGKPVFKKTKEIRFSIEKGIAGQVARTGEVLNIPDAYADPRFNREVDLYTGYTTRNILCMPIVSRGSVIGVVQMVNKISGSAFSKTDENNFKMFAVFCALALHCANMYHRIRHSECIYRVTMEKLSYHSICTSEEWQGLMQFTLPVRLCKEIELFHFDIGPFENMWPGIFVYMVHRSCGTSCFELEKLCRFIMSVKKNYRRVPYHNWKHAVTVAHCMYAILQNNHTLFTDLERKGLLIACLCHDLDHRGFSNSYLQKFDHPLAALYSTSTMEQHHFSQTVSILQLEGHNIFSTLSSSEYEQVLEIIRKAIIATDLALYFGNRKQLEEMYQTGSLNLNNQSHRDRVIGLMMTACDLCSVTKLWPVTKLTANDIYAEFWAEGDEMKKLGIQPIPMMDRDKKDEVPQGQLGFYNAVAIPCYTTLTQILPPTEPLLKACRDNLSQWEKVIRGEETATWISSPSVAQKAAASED
Voltage-gated inwardly rectifying potassium channel KCNH2, sequence (Q12809 whole entry): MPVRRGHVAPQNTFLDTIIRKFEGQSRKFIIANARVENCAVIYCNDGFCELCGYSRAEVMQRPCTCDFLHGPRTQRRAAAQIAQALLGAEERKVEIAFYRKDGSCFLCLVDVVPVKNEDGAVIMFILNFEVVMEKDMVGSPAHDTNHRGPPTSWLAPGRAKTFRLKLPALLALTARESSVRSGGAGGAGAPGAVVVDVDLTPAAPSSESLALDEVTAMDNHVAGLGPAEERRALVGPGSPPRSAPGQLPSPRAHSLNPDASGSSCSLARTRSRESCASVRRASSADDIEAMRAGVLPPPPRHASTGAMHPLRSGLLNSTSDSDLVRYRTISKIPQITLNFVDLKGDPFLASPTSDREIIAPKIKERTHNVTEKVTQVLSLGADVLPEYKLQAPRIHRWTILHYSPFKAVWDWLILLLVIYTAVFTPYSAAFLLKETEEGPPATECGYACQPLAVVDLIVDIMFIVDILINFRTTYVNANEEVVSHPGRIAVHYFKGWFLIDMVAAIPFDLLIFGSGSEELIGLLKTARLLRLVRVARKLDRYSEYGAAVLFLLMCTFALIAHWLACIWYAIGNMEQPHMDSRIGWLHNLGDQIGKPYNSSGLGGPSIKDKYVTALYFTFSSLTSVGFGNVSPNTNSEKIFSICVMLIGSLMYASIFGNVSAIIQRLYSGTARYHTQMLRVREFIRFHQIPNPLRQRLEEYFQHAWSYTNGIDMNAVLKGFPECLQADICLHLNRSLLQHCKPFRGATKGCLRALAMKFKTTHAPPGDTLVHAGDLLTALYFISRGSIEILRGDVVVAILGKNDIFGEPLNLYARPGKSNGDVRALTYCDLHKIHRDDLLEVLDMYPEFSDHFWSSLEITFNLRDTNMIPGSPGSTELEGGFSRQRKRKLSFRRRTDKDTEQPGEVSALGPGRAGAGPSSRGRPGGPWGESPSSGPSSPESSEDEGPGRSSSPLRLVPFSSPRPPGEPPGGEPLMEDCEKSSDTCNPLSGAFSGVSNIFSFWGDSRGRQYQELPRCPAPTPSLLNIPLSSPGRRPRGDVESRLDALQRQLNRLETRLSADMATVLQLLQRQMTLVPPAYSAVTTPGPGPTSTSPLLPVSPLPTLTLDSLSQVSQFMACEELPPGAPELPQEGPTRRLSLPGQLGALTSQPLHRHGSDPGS
High affinity cAMP-specific and IBMX-insensitive 3',5'-cyclic phosphodiesterase 8A, sequence (O60658 whole entry): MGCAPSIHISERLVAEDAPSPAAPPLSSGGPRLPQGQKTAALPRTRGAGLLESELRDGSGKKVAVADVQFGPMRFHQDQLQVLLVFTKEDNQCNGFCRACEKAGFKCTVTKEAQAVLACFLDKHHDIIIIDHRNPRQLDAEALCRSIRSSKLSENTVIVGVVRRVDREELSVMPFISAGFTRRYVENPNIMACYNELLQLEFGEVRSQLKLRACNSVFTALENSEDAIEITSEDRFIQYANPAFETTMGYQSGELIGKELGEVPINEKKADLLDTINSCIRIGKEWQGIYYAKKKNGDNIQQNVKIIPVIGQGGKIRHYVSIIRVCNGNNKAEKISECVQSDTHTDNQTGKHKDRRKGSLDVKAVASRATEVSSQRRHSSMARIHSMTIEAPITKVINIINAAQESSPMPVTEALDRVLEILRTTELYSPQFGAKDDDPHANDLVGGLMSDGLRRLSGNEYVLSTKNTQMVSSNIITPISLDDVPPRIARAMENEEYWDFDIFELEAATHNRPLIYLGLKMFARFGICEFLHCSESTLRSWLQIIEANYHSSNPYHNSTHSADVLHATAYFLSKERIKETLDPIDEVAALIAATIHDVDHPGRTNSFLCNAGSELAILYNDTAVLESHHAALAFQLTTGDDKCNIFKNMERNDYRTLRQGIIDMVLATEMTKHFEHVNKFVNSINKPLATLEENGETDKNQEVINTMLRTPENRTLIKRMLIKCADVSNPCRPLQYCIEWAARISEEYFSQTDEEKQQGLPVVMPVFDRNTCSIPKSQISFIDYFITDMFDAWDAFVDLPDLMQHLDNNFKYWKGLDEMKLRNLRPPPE
Cytochrome P450 3A4, sequence (P08684 whole entry): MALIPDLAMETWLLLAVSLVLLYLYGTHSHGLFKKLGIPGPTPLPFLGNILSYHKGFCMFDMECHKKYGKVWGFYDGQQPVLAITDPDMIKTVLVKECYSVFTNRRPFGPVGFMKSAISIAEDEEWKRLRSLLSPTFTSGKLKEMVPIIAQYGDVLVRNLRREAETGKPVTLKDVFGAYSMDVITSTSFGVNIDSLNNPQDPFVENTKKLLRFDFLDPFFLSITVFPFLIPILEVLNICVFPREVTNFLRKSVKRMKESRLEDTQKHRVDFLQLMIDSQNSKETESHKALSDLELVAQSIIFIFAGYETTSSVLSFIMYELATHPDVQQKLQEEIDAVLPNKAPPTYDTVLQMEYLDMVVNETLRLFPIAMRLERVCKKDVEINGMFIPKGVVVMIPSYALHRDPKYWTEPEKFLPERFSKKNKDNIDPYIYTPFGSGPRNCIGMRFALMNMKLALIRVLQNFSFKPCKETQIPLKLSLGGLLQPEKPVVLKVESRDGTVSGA

IC50 [1] [µM]	Activity (Cytochrome P450 3A4) [%]	IC50 [2] [µM]	Tmax [3] [min]	IC50 [4] [µM]	IC50 [5] [µM]	IC50 [6] [µM]	Drug uptake (Lung [7]) [nmol/g]	Tlast (Lung [8]) [h]	MRT last at 24 h [9] [min]	remaining at 1 h, 10 µM [10] [%]	hepatocyte CLint at 1 µM [11] [µL/min/1e6 cells]	Tlast (Plasma [12]) [h]	microsomal CLint at 1 µM [13] [µL/min/mg]	Activity [15] [%]	Papp A→B at 2 h, 10 µM [16] [×10⁻⁶ cm/s]	IC50 [17] [nM]	IC50 [18] [nM]	Tmax [19] [min]	SMILES	inhibition (INH) [14]	also measured
> 30	84	> 30	15	4.61	0.66	0.81	0.22	24	79.8	51	82.5	8	287	94	0.42	0.053	0.019	4.98	CN(C)C(=O)c1cccc(S(=O)(=O)N2CCS[C@H]2C(=O)O[C@@H](Cc2c(Cl)c[n+]([O-])cc2Cl)c2ccc(OC(F)F)c(OCC3CC3)c2)c1	Not Active	Cmax (Plasma [20]): 9.8 pmol/g; IC50 [21]: 3.56 µM; Cmax (Lung [22]): 16.06 nmol/g; IC50 [23]: 6.21 µM
> 30	73	> 30	4.98	13.9	3.46	4.03	0.128	24	64.8	78	95.5	8	591	76	0.48	0.0378	0.032	4.98	CN(C)C(=O)c1cccc(S(=O)(=O)N2CCC[C@H]2C(=O)O[C@@H](Cc2c(Cl)c[n+]([O-])cc2Cl)c2ccc(OC(F)F)c(OCC3CC3)c2)c1 (relative stereo)	Not Active	Cmax (Plasma [20]): 20.65 pmol/g; IC50 [21]: 17 µM; Cmax (Lung [22]): 16.24 nmol/g; IC50 [23]: > 30 µM
